The text below walks through data of ChEMBL document CHEMBL4184236, “Design, synthesis and biological evaluation of matrine derivatives as potential anticancer agents” (Bioorg Med Chem Lett, 2018).

Test [1] concerns CNE-2. The test is described as follows: Induction of apoptosis in human CNE2 cells assessed as late apoptotic cells level at 20 uM incubated for 24 hrs by Annexin V-FITC/PI dual staining based flow cytometry (reference value: 1.37%). Format: functional. In outline: (§1)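 CNE2 and SMMC-7721 cells were treated for 24 h at 0, 5, 10 or 30 µM, or at 0, 10, 20 or 50 µM depending on compound. Cells were stained with Annexin V-FITC/propidium iodide and quantified by flow cytometry. Apoptotic cells were counted as AV+/PI− (lower right) plus AV+/PI+ (upper right) quadrants.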
Background: A flow cytometer gives signals particle by particle.

Test [2] relates to SMMC-7721. Kind of test: Induction of apoptosis in human SMMC7721 cells assessed as necrotic cells level at 10 uM incubated for 24 hrs by Annexin V-FITC/PI dual staining based flow cytometry (reference value: 1.18%). Format: functional. In a few lines: as §1
Test [3] deals with SMMC-7721. The test is described as follows: Induction of apoptosis in human SMMC7721 cells assessed as early apoptotic cells level at 20 uM incubated for 24 hrs by Annexin V-FITC/PI dual staining based flow cytometry (reference value: 1%). The class given is functional. In outline:
as §1

The test system of test [4] is SMMC-7721. The test is described as follows: Induction of apoptosis in human SMMC7721 cells assessed as late apoptotic cells level at 20 uM incubated for 24 hrs by Annexin V-FITC/PI dual staining based flow cytometry (reference value: 1.6%). The class given is functional. In a few lines:
as §1

Test [5] has as its system SMMC-7721. The test is described as follows: Induction of apoptosis in human SMMC7721 cells incubated for 24 hrs by Annexin V-FITC/PI dual staining based flow cytometry. The class given is functional, cell-based. In outline:
as §1

The subject of test [6] is SMMC-7721. Kind of test: Induction of apoptosis in human SMMC7721 cells assessed as viable cells level at 10 uM incubated for 24 hrs by Annexin V-FITC/PI dual staining based flow cytometry (reference value: 96.2%). The class given is functional. In outline: as §1
The test system of test [7] is CNE-2. Kind of test: Induction of apoptosis in human CNE2 cells assessed as necrotic cells level at 20 uM incubated for 24 hrs by Annexin V-FITC/PI dual staining based flow cytometry (reference value: 3.43%). Format: functional. In outline: as §1
The test system of test [8] is CNE-2. Kind of test: Induction of apoptosis in human CNE2 cells assessed as viable cells level at 50 uM incubated for 24 hrs by Annexin V-FITC/PI dual staining based flow cytometry (reference value: 91.6%). Format: functional. In a few lines:
as §1

Test [9] deals with CNE-2. Kind of test: Induction of apoptosis in human CNE2 cells incubated for 24 hrs by Annexin V-FITC/PI dual staining based flow cytometry. The class given is functional, cell-based. In a few lines: as §1
The subject of test [10] is SMMC-7721. Kind of test: Induction of apoptosis in human SMMC7721 cells assessed as early apoptotic cells level at 50 uM incubated for 24 hrs by Annexin V-FITC/PI dual staining based flow cytometry (reference value: 1%). Format: functional. In outline: as §1
The test system of test [11] is SMMC-7721. Kind of test: Induction of apoptosis in human SMMC7721 cells assessed as early apoptotic cells level at 10 uM incubated for 24 hrs by Annexin V-FITC/PI dual staining based flow cytometry (reference value: 1%). The class given is functional. In outline: as §1
For test [12], the system named is SMMC-7721. The test is described as follows: Induction of apoptosis in human SMMC7721 cells assessed as viable cells level at 50 uM incubated for 24 hrs by Annexin V-FITC/PI dual staining based flow cytometry (reference value: 96.2%). Format: functional. In outline:
as §1

Test [13] has as its system SMMC-7721. The test is described as follows: Induction of apoptosis in human SMMC7721 cells assessed as late apoptotic cells level at 10 uM incubated for 24 hrs by Annexin V-FITC/PI dual staining based flow cytometry (reference value: 1.6%). Format: functional. In a few lines: as §1
Test [14] has as its system CNE-2. Kind of test: Induction of apoptosis in human CNE2 cells assessed as early apoptotic cells level at 50 uM incubated for 24 hrs by Annexin V-FITC/PI dual staining based flow cytometry (reference value: 3.56%). The class given is functional. In outline:
as §1

The test system of test [15] is CNE-2. The test is described as follows: Induction of apoptosis in human CNE2 cells assessed as late apoptotic cells level at 50 uM incubated for 24 hrs by Annexin V-FITC/PI dual staining based flow cytometry (reference value: 1.37%). Format: functional. In a few lines:
as §1

The subject of test [16] is SMMC-7721. Kind of test: Induction of apoptosis in human SMMC7721 cells assessed as late apoptotic cells level at 50 uM incubated for 24 hrs by Annexin V-FITC/PI dual staining based flow cytometry (reference value: 1.6%). The class given is functional. In a few lines:
as §1

Test [17] relates to SMMC-7721. The test is described as follows: Anticancer activity against human SMMC7721 cells assessed as reduction in cell viability incubated for 48 hrs MTT assay. Format: functional, cell-based. Conditions: SMMC-7721, 48 h. In outline: (§2)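 MTT assay on human hepatocarcinoma SMMC-7721, lung carcinoma A549 and nasopharyngeal carcinoma CNE2 cells, with matrine as comparator and cisplatin as positive control. IC50 is the concentration that lowers optical density of treated cells by 50% versus untreated cells, given as the mean ± SD of three experiments.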
(Formazan colour is commonly taken as a measure of viable cells.)

The subject of test [18] is SMMC-7721. The test is described as follows: Induction of apoptosis in human SMMC7721 cells assessed as viable cells level at 20 uM incubated for 24 hrs by Annexin V-FITC/PI dual staining based flow cytometry (reference value: 96.2%). The class given is functional. In outline:
as §1

Another test has as its system A549. The test is described as follows: Anticancer activity against human A549 cells assessed as reduction in cell viability incubated for 48 hrs MTT assay. The class given is functional, cell-based. The settings on record: A549, 48 h. In outline: as §2
The test system of test [19] is CNE-2. The test is described as follows: Induction of apoptosis in human CNE2 cells assessed as viable cells level at 20 uM incubated for 24 hrs by Annexin V-FITC/PI dual staining based flow cytometry (reference value: 91.6%). The class given is functional. In a few lines: as §1
The subject of test [20] is SMMC-7721. The test is described as follows: Induction of apoptosis in human SMMC7721 cells assessed as necrotic cells level at 50 uM incubated for 24 hrs by Annexin V-FITC/PI dual staining based flow cytometry (reference value: 1.18%). Format: functional. In a few lines:
as §1

Test [21] relates to SMMC-7721. Kind of test: Induction of apoptosis in human SMMC7721 cells assessed as necrotic cells level at 20 uM incubated for 24 hrs by Annexin V-FITC/PI dual staining based flow cytometry (reference value: 1.18%). The class given is functional. In outline: as §1
For test [22], the system named is CNE-2. The test is described as follows: Induction of apoptosis in human CNE2 cells assessed as early apoptotic cells level at 20 uM incubated for 24 hrs by Annexin V-FITC/PI dual staining based flow cytometry (reference value: 3.56%). Format: functional. In outline: as §1
Test [23] has as its system CNE-2. Kind of test: Induction of apoptosis in human CNE2 cells assessed as necrotic cells level at 50 uM incubated for 24 hrs by Annexin V-FITC/PI dual staining based flow cytometry (reference value: 3.43%). Format: functional. In outline: as §1
The subject of test [24] is CNE-2. Kind of test: Anticancer activity against human CNE2 cells assessed as reduction in cell viability incubated for 48 hrs MTT assay. The class given is functional, cell-based. Conditions: CNE-2, 48 h. In outline:
as §2

What is called IC50 is the point on the concentration scale where inhibition reaches its midpoint.

As for `COc1ccc2c(c1)c(/C=C1\CC[C@@H]3[C@H]4CCCN5CCC[C@@H](CN3C1=O)[C@@H]45)cn2Cc1cccc(Cl)c1`, the Activity was 8.7% with CNE-2 [1]; 0.69% in the test on SMMC-7721 [2]; 40.6% in the test with SMMC-7721 [3]; 18.2% in the test on SMMC-7721 [4]; “Dose-dependent effect” in the test on SMMC-7721 [5]; 60.3% in the test on SMMC-7721 [6]. The Activity in the test with CNE-2 [7] was 2.7%; with CNE-2 [8], 21.2%; in the test with CNE-2 [9], “Dose-dependent effect”; in the test on SMMC-7721 [10], 15.5%; with SMMC-7721 [11] it was 35.6%; in the test on SMMC-7721 [12], 2.15%. In addition, the Activity with SMMC-7721 [13] is given as 3.4%; in the test with CNE-2 [14], 45.9%; in the test with CNE-2 [15], 28.3%; with SMMC-7721 [16] it was 79.5%; in the test on SMMC-7721 [18] it was 38.6%; in the test with CNE-2 [19], 58.7%. In addition, the Activity in the test with SMMC-7721 [20] came to 2.91%; in the test with SMMC-7721 [21], 2.53%; in the test on CNE-2 [22], 29.9%; in the test on CNE-2 [23], 4.62%. Moreover, the IC50 was 3.95 µM in the test with SMMC-7721 [17], 4.96 µM in the test on A549 and 3.42 µM in the test with CNE-2 [24].

As to `O=C1CCC[C@@H]2[C@H]3CCCN4CCC[C@@H](CN12)[C@@H]34` [MATRINE], the IC50 is 6590 µM in the test on SMMC-7721 [17], 5720 µM in the test on A549 and 5280 µM in the test on CNE-2 [24].

As for `O=C1/C(=C/c2cccn2Cc2ccc(OCc3ccccc3)cc2)CC[C@@H]2[C@H]3CCCN4CCC[C@@H](CN12)[C@@H]34`, the IC50 stood at 12.9 µM in the test on SMMC-7721 [17], 13.1 µM in the test on A549 and 10.8 µM in the test with CNE-2 [24].

As for `Cc1ccc(Cn2cccc2/C=C2\CC[C@@H]3[C@H]4CCCN5CCC[C@@H](CN3C2=O)[C@@H]45)cc1`, the IC50 in the test on SMMC-7721 [17] was 27.9 µM; in the test on A549 it was 24.4 µM; with CNE-2 [24], 21.9 µM.

Consider `COc1cc(Cn2cccc2/C=C2\CC[C@@H]3[C@H]4CCCN5CCC[C@@H](CN3C2=O)[C@@H]45)cc(OC)c1OC`, for which the figures for the IC50 in the test with SMMC-7721 [17], in the test on A549 and in the test on CNE-2 [24] were 13.3 µM, 18.9 µM and 7.83 µM, respectively.
